Activity calls are given as the source filed them. The rule behind the calls is not given here.
Experiments:
[1] = molecular target: Peroxisome proliferator-activated receptor gamma (Homo sapiens) (UniProt P37231); assay: Agonist activity at PPARgamma LBD (unknown origin) transfected in human HepG2 cells co-expressing GAL4-DBD at 10 uM after 18 hrs by luciferase reporter gene assay
[2] = molecular target: T1, Bile acid receptor (Homo sapiens, UniProt Q96RI1); assay: (§1) Antagonist activity at FXR (unknown origin) expressed in human HepG2 cells co-expressing RXR assessed as inhibition of CDCA-induced transactivation after 18 hrs by luciferase reporter gene assay; assay type: cell-based
T1 sequence (Q96RI1 whole entry): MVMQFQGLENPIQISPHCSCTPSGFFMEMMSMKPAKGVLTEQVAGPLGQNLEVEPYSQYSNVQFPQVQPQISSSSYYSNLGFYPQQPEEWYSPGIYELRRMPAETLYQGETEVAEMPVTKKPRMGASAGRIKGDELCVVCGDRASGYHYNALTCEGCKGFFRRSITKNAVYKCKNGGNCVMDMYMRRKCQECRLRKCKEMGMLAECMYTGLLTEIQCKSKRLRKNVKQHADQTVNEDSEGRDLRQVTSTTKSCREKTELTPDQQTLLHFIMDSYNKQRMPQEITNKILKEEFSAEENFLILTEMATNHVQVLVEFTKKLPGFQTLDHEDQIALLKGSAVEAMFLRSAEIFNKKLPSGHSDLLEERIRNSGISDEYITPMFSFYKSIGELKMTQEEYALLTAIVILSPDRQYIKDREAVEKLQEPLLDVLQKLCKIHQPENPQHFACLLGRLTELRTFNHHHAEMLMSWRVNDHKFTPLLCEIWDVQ
Method in brief: (§2)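 HepG2 cells (in MEM, 10% FBS, 37 °C) were plated at 1 × 10^5 cells/well. They were transfected with 150 ng pSG5-FXR, 150 ng pSG5-RXR, 200 ng pCMV-βgal and 500 ng p(hsp27)-TK-LUC (IR1 element). At 24 h they were stimulated 18 h with compound alone (10 μM, or 1–50 μM series) or with compound (50 μM, or 1–50 μM series) plus 10 μM CDCA. Luciferase was normalized to β-galactosidase activity.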

[3] = molecular target: T2, Bile acid receptor (Homo sapiens) (UniProt Q96RI1); assay: Antagonist activity at FXR (unknown origin) expressed in human HepG2 cells co-expressing RXR assessed as inhibition of CDCA-induced SHP gene expression at 50 uM after 18 hrs by RT-PCR analysis; assay type: cell-based
T2 sequence (whole entry): T1 sequence (Q96RI1 whole entry)
Method in brief: (§3)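 HepG2 cells (1 × 10^6) were starved 24 h at 37 °C in E-MEM with 1% FBS. They were then primed 18 h with compound alone at 10 μM, or with 10 μM CDCA plus compound at 50 μM. Total RNA was extracted with TRIzol, DNase-treated and random-primed reverse-transcribed. 25 ng template was amplified by SYBR Green qPCR (0.2 μM primers, 40 cycles) in triplicate.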

[4] = molecular target: T3, Oxysterols receptor LXR-alpha (Homo sapiens) (UniProt Q13133); assay: Agonist activity at LXRalpha LBD (unknown origin) transfected in human HepG2 cells co-expressing GAL4-DBD at 10 uM after 18 hrs by luciferase reporter gene assay; assay type: cell-based
T3 sequence (whole entry): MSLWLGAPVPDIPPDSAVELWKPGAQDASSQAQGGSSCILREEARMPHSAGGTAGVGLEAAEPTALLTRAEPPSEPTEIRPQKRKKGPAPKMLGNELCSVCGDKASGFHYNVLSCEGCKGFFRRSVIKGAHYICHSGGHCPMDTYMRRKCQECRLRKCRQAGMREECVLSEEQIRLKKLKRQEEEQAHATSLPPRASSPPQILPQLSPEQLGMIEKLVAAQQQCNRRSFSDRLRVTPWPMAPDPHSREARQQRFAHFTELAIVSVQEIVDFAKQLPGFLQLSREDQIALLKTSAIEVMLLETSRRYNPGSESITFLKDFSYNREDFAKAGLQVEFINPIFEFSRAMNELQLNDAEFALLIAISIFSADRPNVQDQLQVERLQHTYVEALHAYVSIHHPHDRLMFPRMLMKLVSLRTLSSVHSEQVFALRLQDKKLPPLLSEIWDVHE
Method in brief: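 HepG2 cells were transiently transfected with 500 ng p(UAS)5XTKLuc, 200 ng pCMV-β-galactosidase and a GAL4-DBD–LXRα LBD vector. At 48 h post-transfection they were stimulated 18 h with compound at 10 μM or the reference agonist. Luciferase was read. Data are mean ± SE of three experiments.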

[5] = molecular target: T4, Nuclear receptor subfamily 1 group I member 2 (Homo sapiens, UniProt O75469); assay: Agonist activity at PXR (unknown origin) transfected in human HepG2 cells co-expressing RXR assessed as CYP3A4 expression at 10 uM after 18 hrs by luciferase reporter gene assay; conditions: hepg2, 18 h
T4 sequence (O75469 whole entry): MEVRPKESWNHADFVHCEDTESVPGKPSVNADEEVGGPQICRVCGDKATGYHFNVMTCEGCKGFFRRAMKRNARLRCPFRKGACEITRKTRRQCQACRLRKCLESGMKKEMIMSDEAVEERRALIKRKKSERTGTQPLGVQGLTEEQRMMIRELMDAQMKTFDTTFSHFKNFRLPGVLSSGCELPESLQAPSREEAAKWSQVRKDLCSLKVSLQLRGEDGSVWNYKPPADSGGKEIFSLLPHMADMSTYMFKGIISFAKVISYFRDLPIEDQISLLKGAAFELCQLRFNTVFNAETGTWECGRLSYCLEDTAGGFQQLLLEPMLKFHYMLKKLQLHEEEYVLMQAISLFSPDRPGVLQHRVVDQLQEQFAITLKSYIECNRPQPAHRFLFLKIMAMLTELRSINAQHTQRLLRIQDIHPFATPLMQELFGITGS

[6] = molecular target: T2, Bile acid receptor (Homo sapiens); assay: Antagonist activity at FXR (unknown origin) expressed in human HepG2 cells co-expressing RXR assessed as inhibition of CDCA-induced OSTalpha gene expression at 50 uM after 18 hrs by RT-PCR analysis; assay type: cell-based
Method in brief: as §3

[7] = molecular target: T2, Bile acid receptor (Homo sapiens); assay: Antagonist activity at FXR (unknown origin) expressed in human HepG2 cells co-expressing RXR assessed as inhibition of CDCA-induced transactivation at 50 uM after 18 hrs by luciferase reporter gene assay; assay type: cell-based
Method in brief: as §2

[8] = molecular target: T2, Bile acid receptor (Homo sapiens); assay: Agonist activity FXR (unknown origin) expressed in human HepG2 cells co-expressing RXR assessed as effect on CyP7alpha1 mRNA level […] after 18 hrs by RT-PCR analysis; assay type: cell-based
Method in brief: as §3

[9] = molecular target: T2, Bile acid receptor (Homo sapiens); assay: Agonist activity FXR (unknown origin) expressed in human HepG2 cells co-expressing RXR assessed as effect on OSTalpha mRNA level […] after 18 hrs by RT-PCR analysis; assay type: cell-based
Method in brief: as §3

[10] = molecular target: T2, Bile acid receptor (Homo sapiens); assay: Transactivation of FXR (unknown origin) expressed in human HepG2 cells co-expressing RXR assessed as beta-galactosidase activity at 50 uM after 18 hrs by luciferase reporter gene assay; assay type: cell-based
Method in brief: as §2

[11] = molecular target: T2, Bile acid receptor (Homo sapiens); assay: Agonist activity FXR (unknown origin) expressed in human HepG2 cells co-expressing RXR assessed as effect on SHP mRNA level at […] after 18 hrs by RT-PCR analysis; assay type: cell-based
Method in brief: as §3

[12] = molecular target: T1, Bile acid receptor; assay: Transactivation of FXR (unknown origin) expressed in human HepG2 cells co-expressing RXR assessed as beta-galactosidase activity after 18 hrs by luciferase reporter gene assay; assay type: cell-based
Method in brief: as §2

[13] = molecular target: T2, Bile acid receptor (Homo sapiens); assay: Transactivation of FXR (unknown origin) expressed in human HepG2 cells co-expressing RXR assessed as beta-galactosidase activity at 50 uM after 18 hrs by luciferase reporter gene assay relative to CDCA; assay type: cell-based
Method in brief: as §2

[14] = molecular target: T2, Bile acid receptor (Homo sapiens); assay: as §1; assay type: cell-based
Method in brief: as §2

[15] = molecular target: T2, Bile acid receptor (Homo sapiens); assay: Antagonist activity at FXR (unknown origin) expressed in human HepG2 cells co-expressing RXR assessed as inhibition of CyP7alpha1 gene expression at 50 uM after 18 hrs by RT-PCR analysis; assay type: cell-based
Method in brief: as §3

[16] = molecular target: T2, Bile acid receptor (Homo sapiens); assay: Antagonist activity at FXR (unknown origin) expressed in human HepG2 cells assessed as inhibition of 6-ECDCA-induced FXR/Src-1-mediated transcription activation complex formation at 15 uM after 18 hrs by chromatin immunoprecipitation assay; assay type: cell-based
Method in brief: (§4)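 HepG2 cells (10 × 10^6) were serum-starved 24 h, then treated 18 h with 6-ECDCA 5 μM alone or with compound 15 μM. Cells were crosslinked with 1% formaldehyde for 10 min and quenched with 125 mM glycine. Sonicated chromatin was immunoprecipitated overnight at 4 °C with anti-FXR, anti-Src1, anti-NCoR or IgG. OSTα promoter DNA was measured by qPCR as 2^−ΔΔCt versus input and unstimulated IgG.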

[17] = molecular target: T2, Bile acid receptor (Homo sapiens); assay: Antagonist activity at FXR (unknown origin) expressed in human HepG2 cells assessed as inhibition of 6-ECDCA-induced NCoR binding to chromatin at 15 uM after 18 hrs by chromatin immunoprecipitation assay; assay type: cell-based
Method in brief: as §4

[18] = molecular target: T2, Bile acid receptor (Homo sapiens); assay: Transactivation of FXR (unknown origin) expressed in human HepG2 cells co-expressing RXR assessed as beta-galactosidase activity at 10 uM after 18 hrs by luciferase reporter gene assay; assay type: cell-based
Method in brief: as §2

Row | Activity [1] | EC50 [2] [µM] | inhibition [3] | Activity [4] | Activity [5] | inhibition [6] | inhibition [7] | Activity [10] | Compound | also measured
1 | inactive | 25 | Active | inactive | Active | Active | – | – | CC1(C)CCC[C@]2(C)[C@H]3CC[C@H](O)[C@H](CCc4ccoc4)[C@@]3(C)CC[C@@H]12 | –
2 | inactive | – | – | inactive | Active | – | – | Active | CC1(C)CCC[C@]2(C)[C@H]3CC[C@@H](CCCO)[C@H](CCc4ccoc4)[C@@]3(C)CC[C@@H]12 | Activity [8]: Active; Activity [9]: Active; Activity [11]: Active; EC50 [12]: 30 µM; Efficacy [13]: 21.5%
3 | – | – | – | – | – | – | – | Active | CC1(C)CCC[C@]2(C)[C@H]3CC[C@H](/C=C/C(=O)O)[C@H](CCc4ccoc4)[C@@]3(C)CC[C@@H]12 | –

Further lines, the compound ahead of its results:

Row | Compound | Activity [1] | EC50 [2] [µM] | inhibition [3] | Activity [4] | Activity [5] | inhibition [6] | inhibition [7] | Activity [10] | also measured
4 | CC1(C)CCC[C@]2(C)C3CC[C@@]4(C=O)[C@@H]5OC(=O)C=C5CC[C@@H]4[C@@]3(C)CC[C@@H]12 (single isomer, unassigned) | – | – | Active | – | – | Active | Active | – | –
5 | COC(=O)CC[C@H]1C(=O)CC[C@H]2[C@]1(C)CC[C@H]1C(C)(C)CCC[C@]21C | – | – | Active | – | – | Active | – | – | –
6 | CC1(C)CCC[C@]2(C)[C@H]3CC/C(=C\OS(=O)(=O)[O-])[C@H](CCc4ccoc4)[C@@]3(C)CC[C@@H]12.[Na+] [SUVANINE'S SODIUM SALT] | inactive | 24 | Active | inactive | Active | Active | Active | – | inhibition [14]: Dose-dependent effect; Activity [15]: Active; inhibition [16]: Active; inhibition [17]: inactive; Activity [18]: inactive
